Measurements of several laboratories.
Each line is one published result; the experiments were not run side by side.
Target: Calcium/calmodulin-dependent protein kinase kinase 2 (CAMKK2, Homo sapiens, UniProt Q96RR4)

Structure (SMILES)	read-out	action	method	tested at	endpoint	value
Cn1c2c(Cl)c(Cl)ccc2c2cn[nH]c(=O)c21	thermal stability	–	DSF	10 µM	ΔTm	0.4 °C
O=C1NC(=O)c2cc(Nc3ccc(F)cc3)c(Nc3ccc(F)cc3)cc21	cell-free assay	–	–	0.5 µM	remaining signal	88.3%
CN(C)c1nccc(-c2cnc3ncccn23)n1	binding	–	–	1 µM	remaining binding	100%
Cc1ccc(C(=O)Nc2ccc(CN3CCN(C)CC3)c(C(F)(F)F)c2)cc1C#Cc1cnc2cccnn12	enzyme activity	inhibitor	–	23.5 nM	remaining activity	83%
CS(=O)(=O)Nc1cccc(-c2csc(NC(=O)CSc3nc4nccnc4c(=O)n3CCc3ccccc3)n2)c1	enzyme activity	inhibitor	–	10 µM	inhibition	4%
C[C@H](c1ccnc(Nc2nc3ccc(-c4cc(N(C)C)ncn4)cc3[nH]2)c1)N1CCN(C(=O)CC(F)(F)F)CC1	cell-free assay	–	competition with immobilised ligand	0.1 µM	remaining binding	77%
CC(C)(C)c1nc(-c2cccc(NS(=O)(=O)c3c(F)cccc3F)c2F)c(-c2ccnc(N)n2)s1	enzyme activity	inhibitor	radiometric	1 µM	remaining activity	113%
CN1CCN(c2cnc3c(C4CCN(C(=O)c5ccc(OC(F)(F)F)cc5N)CC4)ncnc3c2)CC1	cell-free assay	–	competition with immobilised ligand	1 µM	remaining binding	100%
CCCCNc1ncc2c(-c3ccc(F)cc3)nn(C[C@H]3CC[C@H](N)CC3)c2n1	target engagement in cells	inhibitor	chemoproteomics	20 mM	inhibition	33.4%
N#CCCc1ccc2c(c1)-c1[nH]c3ccc([N+](=O)[O-])cc3c1CC(=O)N2	cell-free assay	–	–	0.5 µM	remaining signal	86.8%
Nc1nc(Nc2ccccc2)sc1C(=O)c1c(F)cccc1F	enzyme activity	inhibitor	–	10 µM	remaining activity	12%
Cn1c2c(c3ccc(Cl)c(Cl)c31)C(C#N)C1(CCCC1)NC2=O (centres unmarked)	thermal stability	–	DSF	10 µM	ΔTm	0.3 °C
FC(F)(F)Oc1cccc(-c2cnc3ccc(-c4ccncc4)nn23)c1	enzyme activity	inhibitor	radiometric	5 µM	activity vs control	60%
CCS(=O)(=O)c1cc2cc(C[C@@](O)(CC(C)(C)c3ccc(F)cc3C(N)=O)C(F)(F)F)[nH]c2cn1	cell-free assay	–	competition with immobilised ligand	1 µM	remaining binding	56%
Oc1cccc(-c2nc(N3CCOCC3)c3oc4ncccc4c3n2)c1	enzyme activity	inhibitor	–	10 µM	remaining activity	114%
CN1CC(Oc2cnc(C#N)cc2-c2ccn3nc(NC(=O)C4CC4)cc3c2)C1	enzyme activity	inhibitor	–	1 µM	inhibition	5%
O=C(O)[C@H]1[C@H](Cn2nnc3ccccc3c2=O)CC[C@@H]1C(=O)c1ccc(OCCC2CCOCC2)cc1	cell-free assay	–	competition with immobilised ligand	1 µM	remaining binding	90%
Nc1nc(NC2CCCCC2)sc1C(=O)c1ccccc1	enzyme activity	inhibitor	–	10 µM	remaining activity	63%
O=C(NCc1ncc(C(F)(F)F)cc1Cl)c1ccc2c(c1)C1(CCS(=O)(=O)CC1)[C@H](C1CC1)N2S(=O)(=O)c1ccc(F)cc1	cell-free assay	–	competition with immobilised ligand	1 µM	remaining binding	100%
COc1cc(/C=C/C(=O)CC(=O)/C=C/c2ccc(O)c(OC)c2)ccc1O	enzyme activity	inhibitor	–	1 µM	activity vs control	44%
O=C(Nc1cnn(-c2csc(C(=O)NC3COC3)c2)c1)Nc1c(F)cccc1Cl	enzyme activity	inhibitor	–	5 µM	remaining activity	81%
CCN1CCC2(CC1)NC(=O)c1c(c3ccc(Cl)c(Cl)c3n1C)C2C#N (racemic)	thermal stability	–	DSF	10 µM	ΔTm	0.5 °C
COc1cc(Nc2cnc(C#N)c(O[C@H](C)CN(C)C)n2)ncc1-c1cnn(C)c1	enzyme activity	inhibitor	radiometric	10 µM	remaining activity	71%
O=C(O)c1cc(-c2ccc(C3CCNCC3)cc2)c2ccc(-c3ccc(C(F)(F)F)cc3)cc2c1	cell-free assay	–	competition with immobilised ligand	1 µM	remaining binding	100%
CS(=O)(=O)CCNCc1ccc(-c2ccc3ncnc(Nc4ccc(OCc5cccc(F)c5)c(Cl)c4)c3c2)o1	cell-free assay	–	–	0.5 µM	remaining signal	101%
CCOCCn1cc(C(=O)Nc2ccc(-n3nc(-c4cccnc4)cc3C(F)(F)F)cn2)ccc1=O	cell-free assay	–	competition with immobilised ligand	1 µM	remaining binding	100%
CC(C)(O)[C@H]1CC[C@H](Nc2ccc3ncc(-c4cccc(C(F)(F)F)c4)n3n2)CC1	enzyme activity	inhibitor	–	1 µM	remaining activity	96.9%
CCCOc1ccc([C@H]2[C@H](C(=O)O)[C@@H](c3ccc4c(c3)OCO4)CN2CC(=O)Nc2c(CC)cccc2CC)cc1	cell-free assay	–	competition with immobilised ligand	1 µM	remaining binding	93%
c1ccc(CNc2nc(N3CCOc4ccccc43)nc3c2CCCC3)cc1	target engagement in cells	inhibitor	chemoproteomics	20 mM	inhibition	0.1%
